The values below come from ChEMBL document CHEMBL4376883, “Discovery and Optimization of Small Molecules Targeting the Protein-Protein Interaction of Heat Shock Protein 90 (Hsp90) and Cell Division Cycle 37 as Orally Active Inhibitors for the Treatment of Colorectal Cancer” (J Med Chem, 2020).

The nature of data set [1]: Half life in plasma of human HCT116 cells xenografted BALB/c mouse at 80 mg/kg, po administered as single dose by LC-MS/MS analysis. Type of data set: ADME, organism-based. The procedure, abridged: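 Single oral dose of 80 mg/kg given to BALB/c nude mice (n = 6 per group) carrying flank HCT116 xenografts. Blood and tumor were collected at 0, 0.25, 0.5, 1, 2, 4, 8, 12 and 24 h. Blood went into heparinized tubes and was spun at 3000 rpm for 10 min to give plasma. Samples were stored at -80 °C, then drug levels in plasma and tumor were measured by LC-MS/MS.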

In the next data set the target is Heat shock protein HSP90 (Homo sapiens, UniProt P07900+P08238). The experiment in a line: Binding affinity to recombinant […] biotinylated-HSP90 N-terminal domain (9 to 236 residues) (unknown origin) expressed in Escherichia coli BL21 (DE3) by biolayer interferometry. The method in brief:
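Biotinylated Hsp90 (100 µg/mL) loaded onto streptavidin sensors prewetted 10 min in PBS with 0.05% BSA and 0.01% Tween 20. Analyte binding measured at 28 °C. Double reference subtraction applied; data fitted to a 1:1 model with K_D = K_off/K_on.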

Data set [2] is described as follows: Half life in human liver microsomes at 10 uM preincubated for 5 mins followed by NADPH addition by LC-MS/MS analysis. It is filed as ADME, Microsome. The method in brief:
(§1)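 Compound at 10 µM preincubated 5 min at 37 °C with human or mouse liver microsomes (0.5 mg/mL) in 100 mM phosphate, pH 7.4. Reaction started with 1 mM NADPH, stopped with cold acetonitrile, centrifuged and analysed by LC-MS/MS.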

Data set [3] in a line: Apparent volume of distribution during terminal phase in plasma of human HCT116 cells xenografted BALB/c mouse at 80 mg/kg, po administered as single dose by LC-MS/MS analysis. Type of data set: ADME, organism-based. Particulars: read-out: Vz/F. The procedure, abridged: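 Xenograft mice (n = 6 per group) received a single 80 mg/kg oral dose. Plasma and tumour were sampled over 0–24 h into heparinized tubes and analysed by LC-MS/MS.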

Data set [4] is described as follows: Clearance in human liver microsomes at 10 uM preincubated for 5 mins followed by NADPH addition by LC-MS/MS analysis. Particulars: read-out: CLH; call rule not given here. Type of data set: ADME, Microsome. The method in brief:
as §1

Data set [5] is described as follows: AUC (0 to t) in plasma of human HCT116 cells xenografted BALB/c mouse at 80 mg/kg, po administered as single dose by LC-MS/MS analysis. Type of data set: ADME, organism-based. The procedure, abridged:
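Tumour-bearing mice (n = 6 per group) given one oral dose of 80 mg/kg. Blood and tumour collected into heparinized tubes at 0, 0.25, 0.5, 1, 2, 4, 8, 12 and 24 h. Plasma obtained by centrifugation at 3000 rpm for 10 min. Samples stored at -80 °C and quantified by LC-MS/MS.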

A short description of data set [6]: Stability of the compound in mouse plasma assessed as parent compound remaining at 1 uM measured after 30 mins by LC-MS/MS analysis. Type of data set: ADME, cell-free. Particulars: read-out: Stability. The method in brief:
(§2)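 Compound diluted from 10 mM DMSO stock to 1 μM in mouse or human plasma and held at 37 °C in a water bath. Reactions were stopped with acetonitrile at 0, 10, 30, 60 and 90 min. Parent compound was quantified by LC-MS/MS as % remaining.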

Data set [7] deals with HCT-116. The experiment in a line: Effect on total phosphorylated CDC37 expression in human HCT116 cells up to 10 uM measured after 24 hrs by Western blot analysis. Type of data set: ADME, cell-based. Particulars: hct-116, 24 h. The procedure, abridged:
(§3)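 HCT116 cells treated with 0, 1, 5 or 10 µM for 24 h, or with 10 µM for 0, 4, 12, 24 or 48 h. Lysates separated by SDS-PAGE and blotted. Membranes blocked in 5% milk, primary antibodies overnight at 4 °C, HRP secondaries, chemiluminescent detection.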

A short description of data set [8]: Half life in plasma of human HCT116 cells xenografted BALB/c mouse at 80 mg/kg administered as single dose by LC-MS/MS analysis.
The nature of data set [9]: Permeability of the compound at pH 7.4 by PAMPA. The note with it: read-out: permeability. It is filed as ADME. The method in brief: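 Permeability coefficient (Pe) was measured at pH 7.4 by double-sink PAMPA.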
In data set [10] the test system is HCT-116. The experiment in a line: Effect on HSP90 expression in human HCT116 cells at 10 uM measured up to 48 hrs by Western blot analysis. Type of data set: cell-based. The note with it: hct-116, 48 h. The procedure, abridged: as §3
The subject of data set [11] is HCT-116. The data set is described as follows: Effect on total phosphorylated CDC37 expression in human HCT116 cells at 10 uM measured up to 48 hrs by Western blot analysis. Type of data set: ADME, cell-based. Particulars: hct-116, 48 h. The method in brief:
as §3

Data set [12] can be described thus: MRT in tumor of human HCT116 cells xenografted BALB/c mouse at 80 mg/kg administered as single dose by LC-MS/MS analysis. Type of data set: ADME, organism-based, Neoplasm. The method in brief: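 HCT116-xenografted mice (n = 6 per group) received a single oral 80 mg/kg dose. Blood and tumor were sampled at 0 to 24 h. Plasma was obtained by centrifugation at 3000 rpm for 10 min. Samples were stored at −80 °C and quantified by LC-MS/MS.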

In data set [13] the test system is HCT-116. The experiment in a line: Effect on CDC37 expression in human HCT116 cells up to 10 uM measured after 24 hrs by Western blot analysis. It is filed as cell-based. The note with it: hct-116, 24 h. The procedure, abridged: as §3
The nature of data set [14]: Stability of the compound in human plasma assessed as parent compound remaining at 1 uM measured after 60 mins by LC-MS/MS analysis. Particulars: read-out: Stability. It is filed as ADME, cell-free. The procedure, abridged: as §2
A further data set deals with T1, Glucocorticoid receptor (Homo sapiens, UniProt P04150).
T1 sequence (P04150 whole entry): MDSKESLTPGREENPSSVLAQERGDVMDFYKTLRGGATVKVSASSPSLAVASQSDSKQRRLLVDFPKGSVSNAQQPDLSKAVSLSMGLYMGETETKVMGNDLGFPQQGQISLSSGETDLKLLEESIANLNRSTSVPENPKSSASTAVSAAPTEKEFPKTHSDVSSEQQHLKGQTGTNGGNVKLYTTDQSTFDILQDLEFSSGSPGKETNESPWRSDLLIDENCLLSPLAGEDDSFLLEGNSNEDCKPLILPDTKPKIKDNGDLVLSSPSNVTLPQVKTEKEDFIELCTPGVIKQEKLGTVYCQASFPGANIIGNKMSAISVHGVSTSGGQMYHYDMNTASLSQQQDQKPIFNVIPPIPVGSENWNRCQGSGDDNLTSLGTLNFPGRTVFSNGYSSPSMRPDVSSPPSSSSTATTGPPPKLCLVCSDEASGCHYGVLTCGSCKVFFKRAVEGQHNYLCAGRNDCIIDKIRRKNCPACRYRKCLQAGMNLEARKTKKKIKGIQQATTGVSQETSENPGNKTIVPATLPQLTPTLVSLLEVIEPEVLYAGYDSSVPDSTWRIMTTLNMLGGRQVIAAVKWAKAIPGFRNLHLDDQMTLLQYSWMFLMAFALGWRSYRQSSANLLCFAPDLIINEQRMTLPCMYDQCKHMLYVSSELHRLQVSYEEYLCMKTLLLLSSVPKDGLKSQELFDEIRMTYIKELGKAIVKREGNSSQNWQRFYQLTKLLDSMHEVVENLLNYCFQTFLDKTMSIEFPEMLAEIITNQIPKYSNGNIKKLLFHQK
The data set is described as follows: Effect on glucocorticoid receptor in human HCT116 cells up to 10 uM measured after 24 hrs by Western blot analysis. Type of data set: ADME, cell-based. The method in brief:
as §3

Each structure is given as a SMILES string.

As to `Cc1cc(C)c(S(=O)(=O)N(CC(=O)O)c2ccc(Nc3ccnc(N4CCNCC4)n3)cc2)c(C)c1`, in [1], the half-life is 87.6 min. Also, at Heat shock protein HSP90, the Kd was 0.5 µM. This compound also showed a half-life at 10 µM in data set [2] of 124 min. The Vd/F in data set [3] was 0.392 L/kg. Besides, the microsomal CLint at 10 µM in data set [4] was found to be 8.97 µL/min/mg. Also, the exposure AUC(0-t) in data set [5] was determined as 533 µg·h/mL. The remaining at 0.5 h, 1 µM in [6] came out at 102%. For the same compound, the Activity result in the data set on HCT-116 [7], with HCT-116 [10], in the data set with HCT-116 [11], with HCT-116 [13] and at Glucocorticoid receptor was “Non-Toxic” throughout. This compound also gave a T1/2 in data set [8] of 1.46 h. Moreover, in data set [9], the Papp came out at 104 ×10⁻⁶ cm/s. The compound further returned a mean residence time MRT in data set [12] of 6.02 h. Moreover, the remaining at 1 h, 1 µM in [14] came out at 102%.
